Target: T1, YfcG (Escherichia coli, UniProt P77526)
T1 sequence (P77526 1-215): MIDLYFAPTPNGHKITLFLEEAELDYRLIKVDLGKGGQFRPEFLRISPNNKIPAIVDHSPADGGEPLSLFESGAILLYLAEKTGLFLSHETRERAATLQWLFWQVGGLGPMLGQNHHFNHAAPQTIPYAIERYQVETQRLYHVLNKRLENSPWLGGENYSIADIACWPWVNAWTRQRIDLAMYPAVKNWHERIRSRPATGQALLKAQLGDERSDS
Assay: intrinsic fluorescence titration
Format: binding
In short: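 Purified enzyme titrated with thiol and disulfide ligands at 25 °C, monitoring the protein's intrinsic fluorescence; dissociation constants derived from the titration.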

Kd: 23 ± 5 µM
SMILES: N[C@@H](CCC(=O)N[C@@H](CS(=O)(=O)O)C(=O)NCC(=O)O)C(=O)O [GSO3^−]
